The record followed here is PubChem BioAssay.

Test [1] can be described thus: Her2 expression decrease, cell viability multiplex – SKBR3 breast tumor cells, AlphaScreen, ATP viability, primary screen (AID 461;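 active means Her2 level under about 52% in both replicate screens, with viability over 70% of control, limit read from the data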;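 on Her2 level: lower value means less Her2 protein in the cells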;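 on viability: percent of carrier control wells set as 100% viability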). The note with it: SKBR3 Her2 protein level, 18-24 h, measured here: SKBR3 viability, ATP luminescence, at 10 µM. Background: Alpha assays give light when donor and acceptor beads are brought close together.
Test [2] has as its target Receptor tyrosine-protein kinase erbB-2 (Homo sapiens) (UniProt P04626). Described as above. To be noted: 18-24 h, at 10 µM, stronger effect = lower value.
Test [3] is described as follows: reduced viability of SK-BR-3 breast cancer cells – cell-based, 24 h, human, pilot screen (AID 572;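 active means viability at or below 10% of carrier control in both of two separate runs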;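 further: compound exposure lasted between 18 and 24 h rather than exactly 24 h; 100% = carrier-treated control wells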). To be noted: SK-BR-3 viability, CellTiter-Glo luminescence, at 10 µM, stronger effect = lower value. Background: In ATP-based viability assays light output follows the ATP content of the culture.
Test [4] in a line: HUVEC growth inhibition – cell-based, human, primary screen (AID 575).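 Further: 100% = median of untreated cell wells with 0.1% DMSO on each plate.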 The note with it: HUVEC proliferation, CellTiter-Glo luminescence, 72 h; at 10 µM; stronger effect = lower value. In a few lines: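 System: primary human umbilical vein endothelial cells; Quantity: 1250 endothelial cells in each well; Buffer or medium: supplemented EBM, 2% fetal bovine serum; Doses: one dose, 10 µM final, 0.1% DMSO; Incubation: 72 h compound incubation; Technique: ATP-based CellTiter-Glo luminescent read; Evaluation: percent of median DMSO-control luminescence; Controls: vehicle and MePR control wells.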

A short description of test [5]: H69AR cell proliferation blockers – human, duplicate replicates, primary screen (AID 580;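 active means viability at or under a set limit in both replicates, limit being median viability minus 3 SD, cut at about 48% in these data, passing the limit was not always enough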;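 further: 100% = mean luminescence of untreated wells and 0% = no signal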). To be noted: H69AR lung tumor cells viability, ATP luminescence, 72 h; at 10 µM; stronger effect = lower value.
Test [6] can be described thus: MRP1 drug-resistance reversers in H69AR cells – cell-based, doxorubicin co-treatment, pilot screen (AID 601;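 active means viability loss from added drug above about 55%, and viability with drug at most 40%, in both replicates, limit read from the data, passing the limit was not always enough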). The note with it: CellTiter-Glo, 72 h, at 10 µM; for differential viability (reversal): stronger effect = higher value.
Test [7] in a line: yeast transport mutant growth inhibition pilot in 384-well plates, post-Golgi transport modulator project (AID 636; in the data active means inhibition above about 31%). The note with it: absorbance 615 nm, about 18 h, stronger effect = higher value.
Test [8] is described as follows: growth suppression of yeast trafficking mutant, preliminary HTS, modulators of trafficking downstream of Golgi apparatus project, 1536-format plate, OD 615 nm (AID 637; in the data active means inhibition above about 30%). To be noted: yeast transport mutant growth, absorbance 615 nm, 18 h; stronger effect = higher value.
Setting [9] is: H69AR cells + 2 uM doxorubicin, measured here: viability with 2 uM doxorubicin, stronger effect = lower value.
Where [10] appears, read: H69AR cells, compound alone cytotoxicity.

Active and inactive are the calls of the source.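 How the source made its calls, unless noted: active means viability at or below 30% in both replicate assays; inconclusive means viability at or below 30% in just one of the two assays; inactive means the rest.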

Receptor tyrosine-protein kinase erbB-2 (Homo sapiens), sequence (P04626 whole entry, looked up): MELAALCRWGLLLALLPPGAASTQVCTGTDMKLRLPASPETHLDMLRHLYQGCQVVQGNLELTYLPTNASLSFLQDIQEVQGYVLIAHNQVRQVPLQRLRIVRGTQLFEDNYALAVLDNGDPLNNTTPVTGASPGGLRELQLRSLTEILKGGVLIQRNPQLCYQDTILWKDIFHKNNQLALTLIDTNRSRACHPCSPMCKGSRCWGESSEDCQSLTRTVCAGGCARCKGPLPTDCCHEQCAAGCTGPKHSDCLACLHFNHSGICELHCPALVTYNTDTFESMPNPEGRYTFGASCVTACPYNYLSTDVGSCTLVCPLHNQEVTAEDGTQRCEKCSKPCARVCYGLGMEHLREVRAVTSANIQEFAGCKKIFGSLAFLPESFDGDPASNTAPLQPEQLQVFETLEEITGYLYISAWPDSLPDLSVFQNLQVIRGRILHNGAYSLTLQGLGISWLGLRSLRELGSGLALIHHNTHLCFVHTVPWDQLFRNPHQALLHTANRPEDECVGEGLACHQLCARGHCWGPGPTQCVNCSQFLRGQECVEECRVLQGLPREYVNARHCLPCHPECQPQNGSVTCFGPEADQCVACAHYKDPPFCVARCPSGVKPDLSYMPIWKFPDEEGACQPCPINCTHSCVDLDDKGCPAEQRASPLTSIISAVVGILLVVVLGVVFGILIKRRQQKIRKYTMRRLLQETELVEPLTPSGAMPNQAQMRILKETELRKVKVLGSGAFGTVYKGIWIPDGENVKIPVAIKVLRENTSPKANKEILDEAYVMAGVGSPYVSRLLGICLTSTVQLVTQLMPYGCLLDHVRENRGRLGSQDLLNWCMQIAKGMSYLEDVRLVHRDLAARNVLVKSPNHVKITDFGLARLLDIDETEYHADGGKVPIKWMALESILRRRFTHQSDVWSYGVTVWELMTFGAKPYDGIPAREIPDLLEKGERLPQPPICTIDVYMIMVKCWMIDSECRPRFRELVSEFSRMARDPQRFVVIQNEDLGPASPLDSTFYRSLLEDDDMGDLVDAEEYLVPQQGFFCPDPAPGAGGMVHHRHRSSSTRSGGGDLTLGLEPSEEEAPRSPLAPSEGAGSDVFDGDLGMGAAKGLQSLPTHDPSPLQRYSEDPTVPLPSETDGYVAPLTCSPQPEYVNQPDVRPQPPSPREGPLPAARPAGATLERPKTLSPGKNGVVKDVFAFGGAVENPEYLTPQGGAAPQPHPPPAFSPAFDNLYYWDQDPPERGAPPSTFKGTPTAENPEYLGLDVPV

As to `CSc1nnc(-c2nnc(SC)n2-c2ccccc2)n1-c1ccccc1`, the viability (commonly a read-out of living cells in per cent, often relative to untreated cells) is 87% in test [1]; 87% (inactive) in test [3]; 89.8% (inactive) in test [4]; 98.3% (inactive) in test [5]; 88.6% in test [6] (setting [9]); 98.3% in test [6] (setting [10]). Also, the Her2 level in test [2] was 83.5% (inactive). The differential viability (reversal) in test [6] (H69AR cells + 2 uM doxorubicin) is 9.77% (inactive). The inhibition (usually the drop in the measured response relative to a control, in per cent) in test [7] was -5.73% (inactive); in test [8] it was 6.77% (inactive).
In the case of `CCOc1nc2ccccc2nc1NS(=O)(=O)c1ccccc1`, the viability in test [1] was 83%; in test [3], 83% (inactive); in test [4], 91.3% (inactive); in test [5], 88.5% (inactive); in test [6] (setting [9]), 88%; in test [6] (setting [10]) it was 88.5%. Further, the Her2 level in test [2] is 75% (inactive). The differential viability (reversal) in test [6] (H69AR cells + 2 uM doxorubicin) is 0.49% (inactive). Moreover, the values for the inhibition in test [7] and in test [8] were -2.24% (inactive) and 3.82% (inactive), respectively.
For the molecule `Cc1cccc(C)c1NC(=O)CC(NCc1ccco1)C(=O)O` (stereo not given), the viability in test [1] was 116%; in test [3] it was 116% (inactive); in test [4], 118% (inactive); in test [5], 109% (inactive); in test [6] (setting [9]) it was 95.8%; in test [6] (setting [10]), 109%. In addition, the Her2 level in test [2] is 85% (inactive). For the same molecule, the differential viability (reversal) in test [6] (H69AR cells + 2 uM doxorubicin) is 13.5% (inactive). Besides, the inhibition was -7.7% (inactive) in test [7] and -2.67% (inactive) in test [8].
As to `COc1ccc(OC)c(NC(=O)CCN2CCN(c3ccccc3F)CC2)c1`, the viability was 94.5% in test [1]; 94.5% (inactive) in test [3]; 90.8% (inactive) in test [4]; 97.8% (inactive) in test [5]; 84.7% in test [6] (setting [9]); 97.8% in test [6] (setting [10]). Besides, the Her2 level in test [2] is 106% (inactive). Moreover, the differential viability (reversal) in test [6] (H69AR cells + 2 uM doxorubicin) is 13.1% (inactive). The inhibition in test [7] is -4.93% (inactive); in test [8], -8.39% (inactive).
With `CCOC(=O)C(NC(C)=O)(Nc1ccc(S(=O)(=O)Nc2nccs2)cc1)C(F)(F)F` (stereo not given), the viability in test [1] is 120%; in test [3], 120% (inactive); in test [4], 102% (inactive); in test [5], 109% (inactive); in test [6] (setting [9]), 106%; in test [6] (setting [10]) it was 109%. Besides, the Her2 level in test [2] was 106% (inactive). Further, the differential viability (reversal) in test [6] (H69AR cells + 2 uM doxorubicin) is 3.07% (inactive). Also, the inhibition in test [7] is 0.39% (inactive); in test [8] it was 8.57% (inactive).
Turning to `COc1ccccc1Nc1nc(N)nc(CSc2nccc(C)n2)n1`, the viability is 99% in test [1]; 99% (inactive) in test [3]; 107% (inactive) in test [4]; 91% (inactive) in test [5]; 85.7% in test [6] (setting [9]); 91% in test [6] (setting [10]). Moreover, the Her2 level in test [2] is 90.5% (inactive). Moreover, in test [6] (H69AR cells + 2 uM doxorubicin), the differential viability (reversal) was 5.23% (inactive). The inhibition in test [7] is -3.82% (inactive); in test [8], 0% (inactive).
`CCC(C)(C(=O)NC1CCCCC1)N(Cc1ccco1)C(=O)c1cnccn1` (stereo not given): the viability in test [1] was 82%; in test [3], 82% (inactive); in test [4] it was 88.7% (inactive); in test [5], 97.5% (inactive); in test [6] (setting [9]), 89.2%; in test [6] (setting [10]), 97.5%. The Her2 level in test [2] was 98% (inactive). The differential viability (reversal) in test [6] (H69AR cells + 2 uM doxorubicin) is 8.25% (inactive). In addition, the values for the inhibition in test [7] and in test [8] were -0.78% (inactive) and -3.77% (inactive), respectively.
Regarding `CCC1(C)Cc2c(C#N)c(N)n(N)c(=S)c2CO1` (stereo not given), the viability in test [1] is 102%; in test [3] it was 102% (inactive); in test [4] it was 85.1% (inactive); in test [5], 81.7% (inactive); in test [6] (setting [9]), 89.3%; in test [6] (setting [10]), 81.7%. In test [2], the Her2 level is 97.5% (inactive). Also, the differential viability (reversal) in test [6] (H69AR cells + 2 uM doxorubicin) was -7.55% (inactive). The values for the inhibition in test [7] and in test [8] were 0.91% (inactive) and -2.13% (inactive), respectively.
`CCOC(=O)N1CCN(c2cc3nccnc3cc2F)CC1`: the viability was 114% in test [1]; 114% (inactive) in test [3]; 84.5% (inactive) in test [4]; 99.3% (inactive) in test [5]; 93.7% in test [6] (setting [9]); 99.3% in test [6] (setting [10]). Further, the Her2 level in test [2] was 92% (inactive). Moreover, the differential viability (reversal) in test [6] (H69AR cells + 2 uM doxorubicin) is 5.61% (inactive). The inhibition is -7.03% (inactive) in test [7] and -4.17% (inactive) in test [8].
